Source: ChEMBL document CHEMBL1143930, “S-Euglobals: biomimetic synthesis, antileishmanial, antimalarial, and antimicrobial activities” (Bioorg Med Chem, 2008)
In brackets after ≈: the same amount, converted by molar mass. Activity calls are given as the source filed them. The calls are words filed in the database; no cut-off is given here.

Columns and labels:
[1] = tested on: SK-MEL; test: Cytotoxicity against human SKMEL cells by neutral red assay up to 25 ug/mL; format: functional, cell-based
Outline: (§1)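 Cells were seeded at 25,000 per well and incubated 24 h. Test samples were added at a range of concentrations, followed by a further 48 h incubation. Viable cells were quantified by Neutral Red uptake, and IC50 was read from dose curves of percent growth versus concentration.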

[2] = tested on: Cryptococcus neoformans; test: Antifungal activity against Cryptococcus neoformans; format: functional, organism-based
Outline: (§2)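 Modified NCCLS broth microdilution. Samples in DMSO were serially diluted in 0.9% saline and tested in duplicate. Inocula were matched to the 0.5 McFarland standard by absorbance at 630 nm, then diluted in broth. Growth, solvent and media controls were included. Plates were read at 630 nm before and after incubation, and IC50 was taken from percent growth versus concentration.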

[3] = tested on: Vero; test: Cytotoxicity against african green monkey Vero cells by neutral red assay up to 25 ug/mL; format: cell-based; settings: chlorocebus sabaeus; outline: as §1
[4] = Cytotoxicity against pig LLC-PK11 cells by neutral red assay up to 25 ug/mL; format: cell-based, Sus scrofa; outline: as §1
[5] = tested on: Candida albicans; test: Antifungal activity against Candida albicans; format: functional, organism-based; outline: as §2
[6] = tested on: KB; test: Cytotoxicity against human KB cells by neutral red assay up to 25 ug/mL; format: functional, cell-based; outline: as §1
[7] = tested on: Leishmania donovani; test: Antileishmanial activity against Leishmania donovani promastigotes after 48 hrs by Alamar blue assay; format: functional, organism-based
Outline: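 L. donovani promastigotes were grown in RPMI 1640 with 10% fetal calf serum at 26 C. A 3-day-old culture was diluted to 5 × 10^5 promastigotes/mL, and drug dilutions were made directly in the cell suspension. After 48 h at 26 C, growth was read by Alamar Blue fluorescence (ex 544/em 590 nm). IC50 and IC90 came from percent growth versus concentration curves.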

[8] = tested on: SK-OV-3; test: Cytotoxicity against human SK-OV3 cells by neutral red assay up to 25 ug/mL; format: functional, cell-based; outline: as §1
[9] = tested on: BT-549; test: Cytotoxicity against human BT549 cells by neutral red assay up to 25 ug/mL; format: functional, cell-based; outline: as §1
[10] = tested on: Aspergillus fumigatus; test: Antifungal activity against Aspergillus fumigatus; format: functional, organism-based; outline: as §2
[11] = tested on: BT-549; test: Cytotoxicity against human BT549 cells by neutral red assay; format: functional, cell-based; outline: as §1
[12] = tested on: Vero; test: Cytotoxicity against african green monkey Vero cells by neutral red assay; format: cell-based; settings: chlorocebus sabaeus; outline: as §1
[13] = tested on: Staphylococcus aureus; test: Antibacterial activity against methicillin-resistant Staphylococcus aureus; format: functional, organism-based
Outline: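 Modified NCCLS broth microdilution. Samples in DMSO serially diluted in 0.9% saline, tested in duplicate. Inoculum set against 0.5 McFarland standard by absorbance at 630 nm, then diluted in broth. Growth, solvent and media controls included. Plates read at 630 nm before and after incubation. IC50 from percent growth vs concentration; MIC = lowest concentration with no detectable growth.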

[14] = tested on: SK-OV-3; test: Cytotoxicity against human SK-OV3 cells by neutral red assay; format: functional, cell-based; outline: as §1
[15] = tested on: SK-MEL; test: Cytotoxicity against human SKMEL cells by neutral red assay; format: functional, cell-based; outline: as §1
[16] = Cytotoxicity against pig LLC-PK11 cells by neutral red assay; format: cell-based; settings: Sus scrofa; outline: as §1
[17] = tested on: KB; test: Cytotoxicity against human KB cells by neutral red assay; format: functional, cell-based; outline: as §1
[18] = tested on: Plasmodium falciparum; test: Antimalarial activity against chloroquine-resistant Plasmodium falciparum W2 by LDH release; format: functional, organism-based
Outline: (§3)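 Infected red cells (W2 or D6), 2% parasitemia, 2% hematocrit, in RPMI 1640 with 10% human serum and 60 µg/mL amikacin, exposed to serial sample dilutions. Incubated 72 h at 37 C under 90% N2/5% O2/5% CO2. Parasite LDH measured with Malstat reagent (30 min, room temperature), then NBT/PES 1 h in dark, stopped with 5% acetic acid, read at 650 nm. IC50 from dose-response curves.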

[19] = tested on: Plasmodium falciparum; test: Antimalarial activity against chloroquine-sensitive Plasmodium falciparum D6 by LDH release assay; format: functional, organism-based; outline: as §3

SMILES	Activity [1]	Activity [2]	Activity [3]	Activity [4]	Activity [5]	Activity [6]	Activity [7]	Activity [8]	Activity [10]	IC50 [7] [mg/L]	IC50 [11] [mg/L]	further results
CC(C)CC(=O)c1c(O)c2c(c(C(=O)CC(C)C)c1O)O[C@@]1(CC2)[C@H]2CC[C@H](C2)C1(C)C	inactive	inactive	Not Active	Not Active	inactive	inactive	inactive	inactive	inactive			Activity [9]: inactive
CC(C)CC(=O)c1c(O)c(C=O)c2c(c1O)C[C@H]1C[C@H]3C[C@H](C3(C)C)[C@@]1(C)O2 [EUGLOBAL G2]										3.6 (≈ 9.31 µM)		
CC(C)CC(=O)c1c(O)c2c(c(C(=O)CC(C)C)c1O)O[C@@]1(CO)[C@@H](C2)C[C@H]2C[C@@H]1C2(C)C	inactive	inactive		Not Active	inactive	inactive		inactive	inactive	24 (≈ 52.3 µM)	25 (≈ 54.5 µM)	IC50 [12]: > 25 mg/L
CC1(C)[C@H]2C[C@@H]3Cc4c(O)c(C=O)c(O)c(C=O)c4O[C@]3(CCO)[C@@H]1C2	inactive	inactive	Not Active	Not Active	inactive	inactive		inactive	inactive	22 (≈ 61 µM)		Activity [9]: inactive
CC(C)CC(=O)c1c(O)c2c(c(C(=O)CC(C)C)c1O)O[C@@]1(CCO)[C@@H](C2)C[C@H]2C[C@@H]1C2(C)C	inactive	inactive	Not Active	Not Active	inactive	inactive	inactive	inactive	inactive		> 25	
CC(C)CC(=O)c1c(O)c(C=O)c2c(c1O)C[C@H]1C[C@H]3C[C@H](C3(C)C)[C@@]1(CCO)O2		inactive			inactive				inactive	9.5 (≈ 22.8 µM)	18.5 (≈ 44.4 µM)	IC50 [13]: 1 mg/L (≈ 2.4 µM); MIC [13]: 5 mg/L (≈ 12 µM); IC50 [14]: 25 mg/L (≈ 60 µM); IC50 [15]: 25 mg/L (≈ 60 µM); IC90 [7]: 33 mg/L (≈ 79.2 µM); IC50 [16]: 25 mg/L (≈ 60 µM); IC50 [12]: 20 mg/L (≈ 48 µM); IC50 [17]: 20 mg/L (≈ 48 µM)
O=C(O)c1cn(C2CC2)c2cc(N3CCNCC3)c(F)cc2c1=O [CIPROFLOXACIN]												MIC [13]: 0.25 mg/L (≈ 0.754 µM)
N=C(N)c1ccc(OCCCCCOc2ccc(C(=N)N)cc2)cc1 [PENTAMIDINE]										1.2 (≈ 3.52 µM)		IC90 [7]: 6 mg/L (≈ 17.6 µM)
CC(C)CC(=O)c1c(O)c(C=O)c(O)c2c1O[C@@]1(CCO)[C@@H](C2)C[C@H]2C[C@@H]1C2(C)C	inactive	inactive			inactive				inactive	32 (≈ 76.8 µM)	> 25	IC50 [13]: 5 mg/L (≈ 12 µM); IC50 [14]: > 25 mg/L; IC50 [16]: > 25 mg/L; IC50 [12]: > 25 mg/L; IC50 [17]: > 25 mg/L
CC1(C)[C@H]2C[C@@H]3Cc4c(O)c(C=O)c(O)c(C=O)c4O[C@]3(CO)[C@@H]1C2		inactive	Not Active	Not Active	inactive		inactive	inactive	inactive		25 (≈ 72.2 µM)	IC50 [15]: 25 mg/L (≈ 72.2 µM)
CC(C)CC(=O)c1c(O)c2c(c(C(=O)CC(C)C)c1O)O[C@]1(CC2)CC[C@@H]2C[C@H]1C2(C)C	inactive	inactive	Not Active	Not Active	inactive	inactive	inactive	inactive	inactive			Activity [9]: inactive
CC(C)CC(=O)c1c(O)c2c(c(C(=O)CC(C)C)c1O)O[C@]1(C)C[C@@H]3[C@H](C[C@@H]1C2)C3(C)C	inactive	inactive	Not Active	Not Active	inactive	inactive	inactive	inactive	inactive			Activity [9]: inactive
COc1cccc2c1C(=O)c1c(O)c3c(c(O)c1C2=O)C[C@@](O)(C(=O)CO)C[C@@H]3O[C@H]1C[C@H](N)[C@H](O)[C@H](C)O1 [DOXORUBICIN]											0.6 (≈ 1.1 µM)	IC50 [14]: 0.75 mg/L (≈ 1.38 µM); IC50 [15]: 0.6 mg/L (≈ 1.1 µM); IC50 [16]: 0.5 mg/L (≈ 0.92 µM); IC50 [17]: 0.9 mg/L (≈ 1.66 µM)
CC(C)CC(=O)c1c(O)c2c(c(C(=O)CC(C)C)c1O)O[C@@]1(C)[C@H](CC[C@H]3[C@@H]1C3(C)C)C2	inactive	inactive	Not Active	Not Active	inactive	inactive	inactive	inactive	inactive			Activity [9]: inactive
CC(C)CC(=O)c1c(O)c(C=O)c(O)c2c1O[C@@]1(CO)[C@@H](C2)C[C@H]2C[C@@H]1C2(C)C	inactive	inactive	Not Active	Not Active	inactive	inactive		inactive	inactive	30 (≈ 74.5 µM)	22.5 (≈ 55.9 µM)	IC50 [13]: 10 mg/L (≈ 24.8 µM)
CC1(C)[C@H]2[C@@H]1CC[C@@H]1Cc3c(O)c(C=O)c(O)c(C=O)c3O[C@@]12C	inactive	inactive	Not Active	Not Active	inactive			inactive	inactive	20 (≈ 60.5 µM)	> 25	IC90 [7]: 40 mg/L (≈ 121 µM); IC50 [17]: 20 mg/L (≈ 60.5 µM)
C[C@@H]1CC[C@H]2[C@@H](C)C(=O)O[C@@H]3O[C@@]4(C)CC[C@@H]1[C@]32OO4 [ARTEMISININ]												IC50 [18]: 0.0075 mg/L (≈ 0.0266 µM); IC50 [19]: 0.014 mg/L (≈ 0.0496 µM)
C[C@@H]1[C@H](O)[C@@H](C)/C=C/C=C/C=C/C=C/C=C/C=C/C=C/[C@H](O[C@@H]2O[C@H](C)[C@@H](O)[C@H](N)[C@@H]2O)C[C@@H]2O[C@](O)(C[C@@H](O)C[C@@H](O)[C@H](O)CC[C@@H](O)C[C@@H](O)CC(=O)O[C@H]1C)C[C@H](O)[C@H]2C(=O)O [AMPHOTERICIN B]										0.19 (≈ 0.206 µM)		IC90 [7]: 0.36 mg/L (≈ 0.39 µM)
CC(C)CC(=O)c1c(O)c(C=O)c2c(c1O)C[C@H]1CC[C@H]3[C@H](C3(C)C)[C@@]1(C)O2	inactive	inactive	Not Active		inactive	inactive			inactive	2.4 (≈ 6.21 µM)	> 25	IC50 [14]: > 25 mg/L; IC90 [7]: 8 mg/L (≈ 20.7 µM); IC50 [16]: > 25 mg/L
CC(C)CC(=O)c1c(O)c2c(c(C(=O)CC(C)C)c1O)O[C@@]1(C)[C@@H](C2)C[C@H]2C[C@@H]1C2(C)C	inactive	inactive	Not Active	Not Active	inactive	inactive	inactive	inactive	inactive			Activity [9]: inactive
CC(C)CC(=O)c1c(O)c(C=O)c2c(c1O)C[C@H]1C[C@H]3C[C@H](C3(C)C)[C@@]1(CO)O2	inactive	inactive	Not Active	Not Active	inactive	inactive		inactive	inactive	18 (≈ 44.7 µM)	23 (≈ 57.1 µM)	IC50 [13]: 2.5 mg/L (≈ 6.21 µM); IC90 [7]: 39 mg/L (≈ 96.9 µM)
